System: Chinese Hamster Ovary (CHO) cells
Assay: Cytotoxicity, MTT assay in CHO cells
Type: cell-based
Details: 5 μM, 48 hours
Procedure, shortened: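 CHO cells seeded in 96-well plates, test compound added at concentrations up to 20 μM, then 48 h at 37°C, 5% CO2, humidified (cells adhere during incubation). MTT (50 μg/well) added for 6 h. Formazan dissolved in acidified isopropanol (90% isopropanol:10% Triton X-100:0.4% HCl), OD read at 550 nm as relative viability. Mean ± standard error, ≥3 experiments.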

Substance: Melittin
- cell viability (positive control): complete loss of cell viability

— article PMC3995353 (Biopolymers, 2014)
